According to publication PMC5695149 (Theranostics, 2017):
Starred links: 1 amine or outer side, 2 acyl side, 3 side chain; linkers in the order of their positions; H or OH if unused. Positions of bridges follow the written chain, without caps; N, C: chain ends. Non-standard residues stand in square brackets, D forms with d. Residues, ends and D or L forms follow the SMILES beside them. hNle(4R-Ph,7-yl) = O=C([C@H](C[C@@H](CCC[*:3])c1ccccc1)N[*:1])[*:2]; X1 = C[C@H](CCC[*:3])C[C@H](N[*:1])C(=O)[*:2]

Tests used:
caspase-3 = assay: Caspase-3 activity assay, PA-1; format: cell-based, human
Method in brief: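 Apoptosis in PA-1 cells was read as caspase-3 activity after exposing the cells to a caspase-3-specific substrate.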

p53 [1] = assay: p53 accumulation kinetics in HCT-116 Venus knock-in cell line; format: cell-based; settings: HCT-116 p53-VKI; PhR 40 µM; nutlin-3a 0.5 or 5 µM (Fig. S9 legend)
PA-1 xenograft = assay: Antitumor efficacy in PA-1 human xenograft model; format: in vivo, mice; settings: for mice that died during the treatment period: 21 days of treatment
Method in brief: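 Female athymic nude mice (BALB/c nu, 6 weeks) received 1 × 10^7 PA-1 cells in DMEM subcutaneously in the lower flank. After 10-15 days, mice with 100-150 mm3 tumors were randomized into 3 groups of 5-6. Test compound at 10 mg/kg, or PBS as negative control, was injected intratumorally every 2 days from day 0 for 21 days. Mice were followed a further 24 days; survival plotted as Kaplan-Meier curves.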

Skov-3 cells = assay: Cell viability; format: cell-based; settings: Skov-3 (mutant p53), up to 50 μM, 48 h
Method in brief: (§1)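 MTT assay: cells at 5 × 10^3/well were exposed to test compound (3.12, 6.25, 12.5, 25, 50 µM) in serum-free medium for 4 h. Serum was then restored for a further 44 h. MTT (5 mg/mL in PBS) was added for 4 h at 37 °C, 5% CO2. Formazan was dissolved in DMSO and absorbance read at 490 nm. At least three independent measurements, SEM shown.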

QSG-7701 cells [2] = assay: Cell viability; format: cell-based; settings: QSG-7701 normal cells, 3.12-50 µM, 48 h
Method in brief: (§2)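 MTT viability assay. Cells were seeded at 5 × 10³/well and given the test compound at 3.12, 6.25, 12.5, 25 or 50 µM in serum-free medium for 4 h. Serum was then replaced and cells incubated a further 44 h. MTT (5 mg/mL in PBS) was added for 4 h at 37 °C, 5% CO2, and formazan was dissolved in DMSO. A490 was read. SEM from at least three independent measurements.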

PA-1 cells [3] = assay: Cellular uptake of FITC-labelled peptides, confocal microscopy and FACS, PA-1; format: cell-based, human; settings: 37°C, 2 h
p53 [4] = assay: Western blot of p53 expression, MCF-7; format: cell-based; settings: MCF-7, 40 µM peptide, 48 h
Method in brief: (§3)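 Cells in 6-well plates were treated 48 h, then lysed in Tris-SDS buffer (pH 6.8). 20 μg protein was run on 10% SDS-PAGE and transferred to nitrocellulose. Blots were probed overnight at 4 °C with rabbit monoclonal anti-p53 (1:500), with pan-actin (1:1000) as reference. Goat secondary antibodies were applied 1 h at room temperature, with chemiluminescent detection.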

Histological analysis = format: in vivo; settings: 21 days after injection, compared with PBS-treated mice
Method in brief: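 Tumor, heart, liver, spleen, lung, kidney and brain were harvested 21 days after injection. Tissue sections were stained with hematoxylin and eosin and examined for histological changes.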

PA-1 cells [5] = assay: Annexin-V/PI apoptosis assay, PA-1; format: cell-based, human; settings: PA-1, 40 μM peptides or 5 μM nutlin-3a, 48 h
Method in brief: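 Exposed PA-1 cells were stained with Annexin-V/PI. Apoptotic cells were counted as the sum of quadrants Q1+Q2+Q3 and reported as a ratio of total cells.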

p53 [6] = assay: Western blot of p53 expression, PA-1; format: cell-based, human; settings: PA-1, 40 µM peptide, 48 h
Method in brief: as §3

PA-1 cells [7] = assay: Cell cycle analysis by PI staining and flow cytometry, PA-1; format: cell-based, human; settings: PA-1, 40 μM peptides or 5 μM nutlin-3a, 48 h
p53 and p21 = assay: Immunohistochemistry of tumor tissues; format: in vivo, mice; settings: PA-1 xenograft tumor tissue, 10 mg/kg
MDA-231 cells = assay: Cell viability; format: cell-based; settings: MDA-231 (mutant p53), up to 50 μM, 48 h
Method in brief: as §1

MCF-7 cells = assay: Cellular uptake of FITC-labelled peptides, confocal microscopy, MCF-7; format: cell-based; settings: MCF-7, FITC-labeled peptide, 37°C, 2 h
Method in brief: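 Cells in DMEM + 10% FBS (50000/well) were grown 1 day to ~80% adherence. FITC-labelled peptide (1 mM DMSO stock) was added to 5 µM final at 37 °C. Cells were washed 3× in PBS, fixed in 4% formaldehyde for 10 min, stained with DAPI 1 μg/mL for 5 min, and imaged by confocal microscopy. PA-1 uptake was also quantified by flow cytometry.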

MDMX = biological target: T1, MDMX (Homo sapiens, UniProt O15151); assay: Fluorescence polarization assay, FITC-labeled peptide with GST-labeled MDMX; format: binding; settings: compared within the library
T1 sequence (O15151 1-490): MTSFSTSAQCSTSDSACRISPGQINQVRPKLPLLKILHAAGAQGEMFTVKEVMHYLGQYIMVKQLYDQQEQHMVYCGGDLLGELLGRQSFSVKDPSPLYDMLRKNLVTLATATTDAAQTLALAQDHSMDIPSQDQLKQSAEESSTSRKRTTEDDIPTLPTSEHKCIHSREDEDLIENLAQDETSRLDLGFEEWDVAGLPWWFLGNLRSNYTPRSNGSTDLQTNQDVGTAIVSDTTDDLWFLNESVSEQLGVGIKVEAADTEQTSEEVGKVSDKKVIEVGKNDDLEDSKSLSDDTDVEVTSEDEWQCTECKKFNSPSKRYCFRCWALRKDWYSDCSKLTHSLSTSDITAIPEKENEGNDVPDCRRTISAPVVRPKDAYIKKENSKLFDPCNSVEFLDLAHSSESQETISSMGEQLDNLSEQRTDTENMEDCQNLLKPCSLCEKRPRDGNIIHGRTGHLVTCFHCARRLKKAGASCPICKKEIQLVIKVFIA
Method in brief: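 Fluorescence polarization: FITC-labelled peptide (10 or 20 nM) incubated with MDMX protein in 140 mM NaCl, 50 mM Tris pH 8.0 for 1 h at room temperature. Peptide concentration set from FITC absorbance at 494 nm. Kd obtained by nonlinear regression of dose-response curves.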

QSG-7701 cells [8] = assay: Cell cycle analysis by PI staining and flow cytometry, QSG-7701; format: cell-based; settings: QSG-7701, 48 h, PI staining
[9] = Mice voluntary cage-wheel exercise assay; format: in vivo; settings: BALB/c mice, 10 mg/kg subcutaneous, 20 days
Method in brief: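 BALB/c mice were randomly split into two groups given a single subcutaneous injection of PBS or test compound (10 mg/kg). Voluntary cage-wheel running cycles were recorded over 20 days after injection.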

sox2 and foxA2 genes = assay: RT-qPCR of stemness and differentiation genes, PA-1; format: cell-based, human; settings: PA-1, 40 µM, 48 h
Method in brief: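 Exponentially growing PA-1 cells were seeded in 6-well plates and treated 48 h with 40 µM peptide; nutlin-3a at 1 µM was the comparator. mRNA was quantified by real-time qPCR and expressed as fold increase. Triplicates from three independent experiments, SEM shown.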

p53-MDM2 binding = p53-MDM2 binding (Homo sapiens, UniProt Q00987); assay: Immunoprecipitation of p53-MDM2 from PA-1 cell lysates, western blotting; format: cell-based; settings: PA-1, 40 μM, 4 h, versus DMSO control, 10% FBS
Method in brief: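 Exponentially growing PA-1 cells received the test compound or an equal volume of DMSO. Cells were lysed in 50 mM Tris pH 8.0, 150 mM NaCl, 1 mM EDTA, 0.5% NP-40. Extract (500 µg) was precleared 2 h on protein G Sepharose, then incubated with rabbit monoclonal anti-p53 or mouse monoclonal anti-MDM2. Complexes were captured on protein G beads overnight at 4 °C and washed five times in cold lysis buffer. Western blots were probed for p53, MDM2 and pan-actin.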

HEK-293 cells = assay: Cell viability; format: cell-based; settings: HEK-293 normal cells, 3.12-50 µM, 48 h
Method in brief: as §2

[10] = PA-1 xenograft, 10 mg/kg every other day

Chain of p53-MDM2 binding (Q00987 whole entry): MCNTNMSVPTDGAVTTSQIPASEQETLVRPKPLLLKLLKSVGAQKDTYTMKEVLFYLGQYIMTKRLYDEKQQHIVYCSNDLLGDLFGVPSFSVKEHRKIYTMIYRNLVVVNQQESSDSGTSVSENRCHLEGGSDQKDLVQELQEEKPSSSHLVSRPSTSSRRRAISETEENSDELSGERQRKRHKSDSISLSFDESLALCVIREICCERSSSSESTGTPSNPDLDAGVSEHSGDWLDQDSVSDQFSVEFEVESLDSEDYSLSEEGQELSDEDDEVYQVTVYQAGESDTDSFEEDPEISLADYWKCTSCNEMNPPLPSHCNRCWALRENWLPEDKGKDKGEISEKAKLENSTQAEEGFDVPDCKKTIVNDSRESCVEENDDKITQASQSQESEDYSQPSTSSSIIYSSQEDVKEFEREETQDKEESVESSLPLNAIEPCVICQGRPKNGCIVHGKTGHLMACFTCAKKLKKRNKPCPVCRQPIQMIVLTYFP

| SMILES | time to highest levels of p53 and p21 (p53 [1]) | mice that died during the treatment period (PA-1 xenograft; [10]) | effect on cell viability (Skov-3 cells) | effect on cell growth and proliferation (QSG-7701 cells [2]) | p53 expression (western blot) (p53 [4]) | p53 expression (western blot) (p53 [6]) | effect on cell viability (MDA-231 cells) | binding ability toward MDMX (MDMX) | effect on cell growth and proliferation (HEK-293 cells) | other results |
| --- | --- | --- | --- | --- | --- | --- | --- | --- | --- | --- |
| COc1ccc(C2=N[C@@H](c3ccc(Cl)cc3)[C@@H](c3ccc(Cl)cc3)N2C(=O)N2CCNC(=O)C2)c(OC(C)C)c1 [nutlin-3a] | 48 h | three in ten |  |  |  |  |  |  |  | apoptosis by caspase-3 activity (caspase-3; PA-1, at a low dose): minimal apoptosis; caspase-3 activity (caspase-3; PA-1, at higher doses (>5 μM)): no caspase-3 activity was detected; mice death in the first week of treatment (PA-1 xenograft; [10]): 20%; tumor growth inhibition (TGI) (PA-1 xenograft; PA-1 xenograft, athymic nude mice, 10 mg/kg every other day, intratumoral injection, 3 weeks): 30% |
| CC(=O)N[C@@H](CC(C)C)C(=O)N[C@H](C(=O)N[C@@H](Cc1ccccc1)C(=O)N[C@H]1CSCCC[C@@H](c2ccccc2)C[C@@H](C(=O)N[C@@H](CCC(N)=O)C(=O)N[C@@H](CC(C)C)C(=O)N[C@H](C(=O)N[C@@H](CO)C(N)=O)[C@@H](C)O)NC(=O)[C@H](Cc2c[nH]c3ccccc23)NC(=O)[C@H](Cc2ccc(O)cc2)NC(=O)[C@H](Cc2c[nH]cn2)NC1=O)[C@@H](C)O [PhR] (Ac-LTFCHYW[hNle(4R-Ph,7-yl)]QLTS-NH2; thioether 4-8; N-terminus assumed) | 12 h | no mice died | Negligible effects | little effect on the cell growth and proliferation | upregulated | upregulated | Negligible effects | highest binding abilities | little effect on the cell growth and proliferation | apoptosis by caspase-3 activity (caspase-3; PA-1, dose ladder): dose-dependent apoptosis; cellular uptake, comparison (PA-1 cells [3]; PA-1, 5 µM FITC-labelled peptide, confocal and flow cytometry): higher cellular uptake than MeR; internalization, live cell confocal imaging (PA-1 cells [3]; PA-1, 5 uM, live cells): internalized into the cells both in the cytoplasm and nucleus; histological changes of major organs (H&E) (Histological analysis): no signs of organ lesions; apoptotic effect (Annexin-V/PI) (PA-1 cells [5]): more pronounced in PA-1 than those of MeR and nutlin-3a; cell-cycle arrest (PA-1 cells [7]): more effective in inducing cell-cycle arrest in the G2/M phase than MeR and nutlin-3a; p53 and p21 expression in tumor tissues (immunohistochemistry) (p53 and p21): higher expression levels of p53 and p21; cellular uptake, comparison (MCF-7 cells): higher cellular uptake than MeR; cell-cycle arrest in normal cell line (QSG-7701 cells [8]): did not induce cell cycle arrest; voluntary running cycles versus PBS group [9]: no significant differences; expression of differentiation gene foxA2 (qPCR) (sox2 and foxA2 genes): upregulation; expression of stemness gene sox2 (qPCR) (sox2 and foxA2 genes): significant downregulation; MDM2 protein bound to p53 (IP and western blotting) (p53-MDM2 binding): substantial reduction of MDM2 protein bound to p53; survival (Kaplan-Meier) (PA-1 xenograft; treated for 21 days and raised for another 24 days post treatment): able to prolong the lives of the mice |
| CC(=O)N[C@@H](CC(C)C)C(=O)N[C@H](C(=O)N[C@@H](Cc1ccccc1)C(=O)N[C@H]1CSCCC[C@@H](C)C[C@@H](C(=O)N[C@@H](CCC(N)=O)C(=O)N[C@@H](CC(C)C)C(=O)N[C@H](C(=O)N[C@@H](CO)C(N)=O)[C@@H](C)O)NC(=O)[C@H](Cc2c[nH]c3ccccc23)NC(=O)[C@H](Cc2ccc(O)cc2)NC(=O)[C@H](Cc2c[nH]cn2)NC1=O)[C@@H](C)O [MeR] (Ac-LTFCHYW[X1]QLTS-NH2; thioether 4-8; N-terminus assumed) |  |  | Negligible effects | little effect on the cell growth and proliferation | upregulated | upregulated | Negligible effects | highest binding abilities | little effect on the cell growth and proliferation |  |
